Results pooled from the literature.
BRAF: Serine/threonine-protein kinase B-raf (BRAF, Homo sapiens, UniProt P15056)
BRAF V600E: Serine/threonine-protein kinase B-raf (BRAF, Homo sapiens, UniProt P15056, V600E)

Cc1cnn2ncc(-c3ccnc(N(C)C)n3)c2c1 — remaining binding (BRAF; binding; 1 µM): 82%
C[C@@H](c1ccc(-n2cnc3c(N)ncnc32)cc1)N1CCc2nn(C)c(Cc3ccccc3)c2C1=O — remaining binding (BRAF; binding, competition with immobilised ligand; 0.1 µM): 100%
CN(C)C(=O)Cn1cc(-c2nc(C3(c4ccc(-c5cnc(N)nc5)cc4)CC3)no2)cn1 — remaining binding (BRAF; cell-free assay, competition with immobilised ligand; 1 µM): 88%
CN1CCN(c2ccc(Nc3nccc(-c4ccccc4)n3)cc2C(F)(F)F)CC1 — remaining binding (BRAF V600E; binding; 10 µM): 31%
CNCc1ccccc1-c1csc([C@H](C)Nc2nc(C)nc3cc(OC)c(OC)cc23)c1 — remaining binding (BRAF; cell-free assay, competition with immobilised ligand; 1 µM): 97%
c1cnn2ncc(-c3ccnc(N4CCC45COC5)n3)c2c1 — remaining binding (BRAF; binding; 1 µM): 56%
COc1cnc(Nc2cccc(S(N)(=O)=O)c2)nc1N1CCN(c2ccccc2)CC1 — remaining binding (BRAF V600E; binding, competition with immobilised ligand; 1 µM): 82%
Cc1cnc(Nc2ccc(C(=O)N3CCC(N4CCCC4)CC3)cc2)nc1-c1cc2ccccc2s1 — remaining binding (BRAF; binding, competition with immobilised ligand; 1 µM): 46%
CCC(=N\O)/C(C)=C/c1ccc(F)cc1 — remaining binding (BRAF V600E; cell-free assay, competition with immobilised ligand; 1 µM): 77%
COc1ncc2cc3ccccc3nc2c1C#N — remaining binding (BRAF V600E; cell-free assay, competition with immobilised ligand; 5 µM): 100%
CN(C)c1nccc(-c2cnc3ncccn23)n1 — remaining binding (BRAF; binding; 1 µM): 89%
O=C(NCCCN1CCOCC1)c1ccc(Nc2ncc(Cl)c(-c3ccc(Cl)s3)n2)cc1 — remaining binding (BRAF V600E; binding, competition with immobilised ligand; 1 µM): 92%
CN(C)c1nccc(-c2cnn3ncccc23)n1 — remaining binding (BRAF; binding; 1 µM): 74%
COc1cnc(Nc2cccc(S(N)(=O)=O)c2)nc1N1CCN(c2ccccc2)C(=O)C1 — remaining binding (BRAF V600E; binding, competition with immobilised ligand; 1 µM): 84%
Cc1cc(NC(=O)c2cccc(S(F)(F)(F)(F)F)c2)cc(-n2ccn3nc(-c4cccnc4)cc23)c1 — remaining binding (BRAF V600E; cell-free assay, competition with immobilised ligand; 1 µM): 24.4%
O=C(Nc1c[nH]nc1C(=O)NC1CCNCC1)c1cc(F)cc(F)c1 — remaining binding (BRAF V600E; binding, competition with immobilised ligand; 1 µM): 100%
CCN1CCN(Cc2ccc(C(=O)Nc3ccc(C)c(Oc4ccc5c(c4)CC(=O)N5)c3)cc2C(F)(F)F)CC1 — remaining binding (BRAF; binding, competition with immobilised ligand; 1 µM): 64%
CN(CCCC(F)(F)F)c1nccc(-c2cnn3ncccc23)n1 — remaining binding (BRAF; binding; 1 µM): 100%
Nc1ncc2c(n1)-c1c([nH]c3ccc(C#CC4CC4)cc13)CCCC2 — remaining binding (BRAF; binding, competition with immobilised ligand; 1 µM): 100%
c1cncc(-c2cccc(Nc3nccc(NC4CCCCC4)n3)c2)c1 — remaining binding (BRAF V600E; binding, competition with immobilised ligand; 10 µM): 52%
NS(=O)(=O)c1cc(NC(=O)Cc2ccccc2)ccc1Oc1cccc(Cl)c1 — remaining binding (BRAF; cell-free assay, competition with immobilised ligand; 1 µM): 96%
C=CC(=O)N1CCC(C(=O)NCC(=O)N2CCN(c3nc(-c4cnc(N)nc4C(F)F)nc(N4CCOCC4)n3)CC2)CC1 — remaining binding (BRAF; binding, competition with immobilised ligand; 1 µM): 92%
O=C(c1ccc(Nc2nccc(-c3cc4ccccc4s3)n2)cc1)N1CCC(N2CCCC2)CC1 — remaining binding (BRAF V600E; binding, competition with immobilised ligand; 1 µM): 21%
N[C@H]1CCN(c2nccc(-c3cnn4ncccc34)n2)C1 — remaining binding (BRAF V600E; binding; 1 µM): 92%
O=C(c1ccc(Nc2ncc(Cl)c(-c3ccc(Cl)s3)n2)cc1)N1CCC(N2CCCC2)CC1 — remaining binding (BRAF V600E; binding, competition with immobilised ligand; 1 µM): 37%
CC(C)(C)c1ccc(-c2nc(CBr)nn2-c2cccc(O)c2)cc1 — remaining binding (BRAF; cell-free assay, competition with immobilised ligand; 10 µM): 77%
O=C(NCCCN1CCOCC1)c1ccc(Nc2nccc(-c3cc4ccccc4s3)n2)cc1 — remaining binding (BRAF; binding, competition with immobilised ligand; 1 µM): 77%
O=C(NCC1CCOCC1)c1n[nH]cc1NC(=O)c1c(F)cccc1F — remaining binding (BRAF; binding, competition with immobilised ligand; 1 µM): 93%
Cc1nc(Cc2cccc(C(F)(F)F)c2)sc1-c1ccc(C(N)=O)nc1 — remaining binding (BRAF V600E; cell-free assay, competition with immobilised ligand; 1 µM): 100%
N#Cc1ccccc1CSc1nnc2c(n1)[nH]c1ccccc12 — remaining binding (BRAF; binding, competition with immobilised ligand; 10 µM): 94%
CC1CCCN1c1nccc(-c2cnn3ncccc23)n1 (stereo not shown) — remaining binding (BRAF V600E; binding; 1 µM): 100%
Cc1nccc(COC(=O)N2C[C@@H]3[C@@H](CNC(=O)c4ccc5[nH]nnc5c4)[C@@H]3C2)n1 — remaining binding (BRAF V600E; cell-free assay, competition with immobilised ligand; 1 µM): 100%
O=C(c1ccc(Nc2ncc(Cl)c(-c3cc4ccccc4s3)n2)cc1)N1CCC(N2CCCC2)CC1 — remaining binding (BRAF; binding, competition with immobilised ligand; 1 µM): 64%
Cc1c(NC(=O)c2cc(C(N)=O)nc3cc(F)ccc23)c(C(F)(F)F)nn1Cc1ccc(C#N)cc1 — remaining binding (BRAF V600E; cell-free assay, competition with immobilised ligand; 1 µM): 90%
C[C@@H]1CN(c2ccc3ncc(-c4ccc5[nH]nc(C6CC6)c5c4)n3n2)C[C@H](C)O1 — remaining binding (BRAF; binding, competition with immobilised ligand; 50 nM): 91%
CNC(=O)[C@@H]1CC[C@@H](n2c(-c3ccc4cnccc4c3)nc3ccc(C(=O)NCc4cccc(C(N)=O)c4)cc32)C1 — remaining binding (BRAF V600E; binding, competition with immobilised ligand; 1 µM): 100%
C[C@H]1CCN(c2nccc(-c3cnn4ncccc34)n2)C1 — remaining binding (BRAF V600E; binding; 1 µM): 93%
